# ChEMBL document CHEMBL2146419, “Effects of polyphenol compounds on influenza A virus replication and definition of their mechanism of action” (Bioorg Med Chem, 2012)
# The source made the active and inactive calls. The rule behind the calls is not given here.
# Key:
# MDCK [1] = experiment: Inhibition of PKC/p38MAPK-mediated nuclear-cytoplasmic viral ribonucleoprotein export in dog MDCK cells infected with Influenza virus A/Puerto Rico/8/34 H1N1 measured at 8 hrs post-infection by inmmunofluorescence; type: cell-based; details: Canis lupus familiaris
# Outline: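 MDCK cells were infected with PR8 at 1 M.O.I. for single-cycle replication. At 8 h p.i. cells were fixed, permeabilized and stained with DAPI, then with anti-NP primary and FITC-conjugated secondary antibody. NP localization was assessed by fluorescence microscopy.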
# MDCK [2] = experiment: Restoration of GSH level in dog MDCK cells infected with Influenza virus A/Puerto Rico/8/34 H1N1 assessed as impairment of viral protein localization on plasma membrane measured at 24 hrs post-infection by immunofluorescence assay; type: functional, cell-based; details: Canis lupus familiaris
# [3] = target: T1, Protein kinase C (PKC) (Homo sapiens) (UniProt O94806+P41743+P17252+P05129+Q05655+P05771+Q05513+Q02156+P24723+Q15139+Q04759); experiment: Inhibition of PKC-mediated PKD phosphorylation in human NCI-H292 cells infected with Influenza virus A/Puerto Rico/8/34 H1N1 measured at 6 hrs post-infection by immunoblotting analysis; type: cell-based
# Outline: (§1)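 NCI-H292 cells, mock- or PR8-infected at 1 M.O.I., were treated and lysed 6 h p.i. Lysates were run on 10% SDS–PAGE and blotted with rabbit anti-phospho-PKD, -ERK1/2, -p38MAPK or -JNK antibodies. Membranes were then stripped and reprobed for the corresponding total proteins.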
# Influenza A virus [4] = experiment: Antiviral activity against Influenza virus A/Puerto Rico/8/34 H1N1 infected in dog MDCK cells incubated at 6 hrs post-infection measured after 24 hrs by hemagglutininating unit assay relative to control; type: functional, organism-based; details: A/Puerto Rico/8/1934(H1N1)
# Outline: (§2)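 Treatment of PR8-infected MDCK cells started at 2, 4, 6 or 8 h p.i. and compound stayed in the medium through 24 h p.i. Virus yield in the supernatant was read by HAU at 24 h p.i. as a percentage of DMSO-treated control infected cells. Means of two experiments, each in duplicate.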
# MDCK [5] = experiment: Inhibition of PKC/p38MAPK-mediated nuclear-cytoplasmic viral nucleoprotein export in dog MDCK cells infected with Influenza virus A/Puerto Rico/8/34 H1N1 assessed as decrease in nucleoprotein level in cytoplasm measured at 8 hrs post-infection by Western blot analysis; type: cell-based; details: Canis lupus familiaris
# Outline: (§3)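 Cytosolic and nuclear extracts from treated and untreated infected MDCK cells were run on SDS-PAGE and immunoblotted with anti-NP antibodies. Blots were stripped and reprobed for α-tubulin (cytosol) or lamin A/C (nucleus). Densitometry is given as the NP/tubulin or NP/lamin ratio; one representative experiment of three.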
# Influenza A virus [6] = experiment: Antiviral activity against Influenza virus A/Puerto Rico/8/34 H1N1 infected in dog MDCK cells assessed as inhibition of viral replication at 20 ug/mL incubated at 1 hr post-infection measured after 24 hrs by hemagglutininating unit assay relative to control; type: functional; details: A/Puerto Rico/8/1934(H1N1)
# Outline: (§4)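 MDCK cells infected with PR8; 1 h after adsorption they were washed, and compound (5–20 μg/ml) or DMSO was added and kept on throughout. Virus released into the supernatant was titrated by HAU assay 24 h p.i. Yield is a percentage of control infected cells given 0.02% DMSO. Means of four experiments, each in duplicate.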
# MDCK [7] = experiment: Cytotoxicity against dog MDCK cells assessed as modification of cell multiplication rate incubated for 24 hrs followed by compound wash out measured after 24 hrs by cell counting analysis; type: cell-based, Canis lupus familiaris
# Outline: (§5)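 Confluent MDCK monolayers plated at 2×10^5/ml were treated after 24 h with compound at 5–40 μg/ml and incubated a further 24 h. Assessed by microscopic examination of morphology, Trypan blue exclusion for viability, and cell counts for multiplication rate.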
# Influenza A virus [8] = experiment: Antiviral activity against Influenza virus A/Puerto Rico/8/34 H1N1 infected in dog MDCK cells incubated for 1 hr post-infection followed by compound washout by hemagglutininating unit assay; type: functional, organism-based; details: A/Puerto Rico/8/1934(H1N1)
# MDCK [9] = experiment: Inhibition of PKC/p38MAPK-mediated nuclear-cytoplasmic viral nucleoprotein export in dog MDCK cells infected with Influenza virus A/Puerto Rico/8/34 H1N1 assessed as increase in nucleoprotein level in nucleus measured at 8 hrs post-infection by Western blot analysis; type: cell-based; details: Canis lupus familiaris; outline: as §3
# MDCK [10] = experiment: Cytotoxicity against dog MDCK cells assessed as loss of cell viability incubated for 24 hrs followed by compound wash out measured after 24 hrs by trypan blue exclusion assay; type: cell-based, Canis lupus familiaris; outline: as §5
# MDCK [11] = experiment: Restoration of GSH level in dog MDCK cells infected with Influenza virus A/Puerto Rico/8/34 H1N1 measured at 24 hrs post-infection by DTNB-based colometric assay; type: functional, cell-based; details: Canis lupus familiaris
# Outline: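 MDCK cells, infected or mock-infected and treated, were assayed for intracellular GSH and GSSG with a glutathione assay kit at 24 h p.i. Results are in nmol per mg protein, as the mean of two experiments each in duplicate, compared against mock-infected cells.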
# Influenza A virus [12] = experiment: Antiviral activity against Influenza virus A/Puerto Rico/8/34 H1N1 infected in dog MDCK cells incubated at 1 hr post-infection measured after 24 hrs by hemagglutininating unit assay; type: functional, organism-based; details: A/Puerto Rico/8/1934(H1N1); outline: as §4
# Influenza A virus [13] = experiment: Downregulation of HA protein expression in Influenza virus A/Puerto Rico/8/34 H1N1 infected in dog MDCK cells measured at 24 hrs post-infection; type: functional, organism-based; details: A/Puerto Rico/8/1934(H1N1)
# Outline: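 PR8-infected MDCK cells, untreated or treated, were lysed at 24 h. Homogenates were run on 12% gels under reducing conditions, blotted to nitrocellulose and probed with goat polyclonal anti-influenza antibodies. Densitometry was expressed as the ratio of each viral protein to actin, relative to untreated infected cells.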
# MDCK [14] = experiment: Restoration of GSH level in dog MDCK cells infected with Influenza virus A/Puerto Rico/8/34 H1N1 assessed as viral protein localization on peri-nuclear zone measured at 24 hrs post-infection by immunofluorescence assay; type: functional, cell-based; details: Canis lupus familiaris
# MDCK [15] = experiment: Cytotoxicity against dog MDCK cells assessed as morphological alterations incubated for 24 hrs followed by compound wash out measured after 24 hrs by microscopic analysis; type: cell-based, Canis lupus familiaris; outline: as §5
# Influenza A virus [16] = experiment: Antiviral activity against Influenza virus A/Puerto Rico/8/34 H1N1 infected in dog MDCK cells incubated at 8 hrs post-infection measured after 24 hrs by hemagglutininating unit assay relative to control; type: functional, organism-based; details: A/Puerto Rico/8/1934(H1N1); outline: as §2
# [17] = target: T1, Protein kinase C (PKC) (Homo sapiens); experiment: Inhibition of PKC-mediated ERK2 phosphorylation in human NCI-H292 cells infected with Influenza virus A/Puerto Rico/8/34 H1N1 measured at 6 hrs post-infection by immunoblotting analysis; type: cell-based; outline: as §1
# Influenza A virus [18] = experiment: Antiviral activity against Influenza virus A/Puerto Rico/8/34 H1N1 infected in dog MDCK cells incubated for 1 hr prior to infection by hemagglutininating unit assay; type: functional, organism-based; details: A/Puerto Rico/8/1934(H1N1)
# Outline: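 Timing variants, each read by HAU of virus yield from MDCK cells: PR8 stock preincubated 1 h with compound before infection; compound present only during the 1 h adsorption; or cells pretreated overnight with washout just before viral challenge.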
# [19] = target: T1, Protein kinase C (PKC) (Homo sapiens); experiment: Inhibition of PKC-mediated p38MAPK phosphorylation in human NCI-H292 cells infected with Influenza virus A/Puerto Rico/8/34 H1N1 measured at 6 hrs post-infection by immunoblotting analysis; type: cell-based; outline: as §1
# [20] = target: T1, Protein kinase C (PKC) (Homo sapiens); experiment: Inhibition of PKC-mediated JNK phosphorylation in human NCI-H292 cells infected with Influenza virus A/Puerto Rico/8/34 H1N1 measured at 6 hrs post-infection by immunoblotting analysis; type: cell-based; outline: as §1
# Influenza A virus [21] = experiment: Antiviral activity against Influenza virus A/Puerto Rico/8/34 H1N1 infected in dog MDCK cells incubated at 2 hrs post-infection measured after 24 hrs by hemagglutininating unit assay relative to control; type: functional, A/Puerto Rico/8/1934(H1N1); outline: as §2
# Influenza A virus [22] = experiment: Antiviral activity against Influenza virus A/Puerto Rico/8/34 H1N1 infected in dog MDCK cells incubated at 4 hrs post-infection measured after 24 hrs by hemagglutininating unit assay relative to control; type: functional, A/Puerto Rico/8/1934(H1N1); outline: as §2
SMILES,inhibition (MDCK [1]),Activity (MDCK [2]),inhibition [3],Activity (Influenza A virus [4]),inhibition (MDCK [5]),Activity (MDCK [7]),Activity (Influenza A virus [8]),inhibition (MDCK [9]),Activity (MDCK [10]),Activity (MDCK [11]),Activity (Influenza A virus [12]),Activity (Influenza A virus [13]),Activity (MDCK [14]),Activity (MDCK [15]),Activity (Influenza A virus [16]),inhibition [17],Activity (Influenza A virus [18]),inhibition [19],inhibition [20],Activity (Influenza A virus [21]) [%],other results
O=C(/C=C/c1ccc(O)cc1)c1ccc(O)cc1O [ISOLIQUIRITIGENIN],Active,Active,Active,Active,Active,Non-toxic,inactive,Active,Non-toxic,Active,Dose-dependent effect,Active,Active,Non-toxic,inactive,inactive,inactive,Active,Active,79,inhibition (Influenza A virus [6]): Active; Activity (Influenza A virus [22]): 79%
O=C1/C(=C/c2ccc(O)c(O)c2)COC/C1=C\c1ccc(O)c(O)c1,Active,Active,Active,Active,Active,Non-toxic,inactive,Active,Non-toxic,Active,Dose-dependent effect,Active,Active,Non-toxic,inactive,inactive,inactive,Active,Active,79,inhibition at 20 µg/mL (Influenza A virus [6]): 75%; Activity (Influenza A virus [22]): 79%
